Screening data deposited in PubChem by Johns Hopkins Ion Channel Center.
Most compounds without a hit are left out; they make up all but 3.7% or so of the library.
KCNK3 block – human KCNK3 channel inhibition, primary screen | O14649 | CHO-KCNK3 thallium flux, FluxOR fluorescence; stronger effect = lower value | B-score at 10 µM | 0.84% of 340,000 active;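 active = B-score under library mean minus 4 SD, starting fluorescence ratio at most library mean plus 5 SD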;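 also: more negative B-score means stronger inhibition of thallium flux through KCNK3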
Target sequence (O14649 whole entry, looked up): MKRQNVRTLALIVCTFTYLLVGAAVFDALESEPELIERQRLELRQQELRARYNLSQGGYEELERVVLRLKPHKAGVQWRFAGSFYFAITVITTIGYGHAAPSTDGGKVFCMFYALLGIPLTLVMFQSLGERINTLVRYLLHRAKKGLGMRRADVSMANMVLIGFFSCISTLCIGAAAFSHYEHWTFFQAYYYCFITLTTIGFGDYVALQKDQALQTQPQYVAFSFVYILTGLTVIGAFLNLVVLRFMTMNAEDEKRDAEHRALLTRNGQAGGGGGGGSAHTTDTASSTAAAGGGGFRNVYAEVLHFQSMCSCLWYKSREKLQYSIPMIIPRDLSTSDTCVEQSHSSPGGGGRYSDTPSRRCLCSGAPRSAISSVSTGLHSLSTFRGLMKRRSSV
KCNQ1 block – inhibitors of human KCNQ1 potassium channel; CHO-K1 KCNQ1, FluxOR thallium flux fluorescence; stronger effect = higher value; B-score at 10 µM; 1.3% of 310,000 active; AID 2642;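 active = compounds whose thallium flux B-score, printed positive for inhibition, exceeds three library SD while starting fluorescence stays within three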;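 also: channel opened by potassium depolarization with thallium stimulus after 20 min compound exposure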
hERG rescue – compounds protecting human hERG from proarrhythmic drug block | activation (rescue from dofetilide block), less the hit threshold, % at 10 µM | 0.51% of 310,000 active | Q12809 | CHO-hERG, FluxOR thallium flux, dofetilide IC70 present;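 active = activation above the mean of controls blocked by dofetilide plus 5 SD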;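 also: thallium influx through hERG after potassium depolarization seen as dye fluorescence rise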
Kir21 inh – inhibitors of mouse Kir2.1 inward-rectifier potassium channel; HEK293-Kir2.1, FluxOR thallium flux fluorescence; stronger effect = lower value; 0.85% of 310,000 active; B-score at 10 µM; P35561;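 active = fluorescence ratio B-score at or below minus 3 SD of library scores, with starting-brightness B-score within 2 SD, cut at about -4.2 in these data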;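 also: channel flux triggered by added potassium and thallium sulfate stimulus; B-score of peak minus minimum fluorescence over baseline after thallium stimulus; more negative B-score means stronger Kir2.1 block with less thallium influx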
KCNQ1 act – potentiates or activates the human KCNQ1 potassium channel | P51787 | CHO-K1 KCNQ1, thallium flux FluxOR fluorescence; stronger effect = higher value | 0.35% of 310,000 active | B-score at 10 µM;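 active = fluorescence ratio B-score, a plate-corrected score, at least three library SD, with initial intensity B-score within 5 SD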
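Doses: Single concentration per compound, DMSO matched to controls | Test system: KCNQ1-transfected CHO-K1 cells | Timing: 90 min dye loading and 20 min compound exposure, both at room temperature | Measured by: Kinetic FluxOR thallium fluorescence, 10-s 1-Hz baseline, 110-s post-stimulus read | Medium: Assay buffer with matched DMSO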
KCNK9 inh – blocks the human KCNK9 two-pore domain potassium channel | Q9NPC2 | HEK293 KCNK9, FluxOR thallium flux fluorescence; stronger effect = lower value | B-score at 10 µM | 1.2% of 310,000 active;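 active = ratio B-score over 3 SD below the library mean, with starting fluorescence within 5 SD of its mean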;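 also: negative B-score means less thallium flux so channel inhibition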
* = called active by the depositor; i = inactive; . = no result shown.

SMILES	KCNK3 block	KCNQ1 block	hERG rescue	Kir21 inh	KCNQ1 act	KCNK9 inh
CC(=O)c1ccc(N=C2C(=O)Nc3ccccc32)cc1	i	i	-3	0.29	i	i
O=C(CCC1N=C2c3ccccc3N=C(SCc3ccc(Cl)cc3)N2C1=O)NCc1ccco1 (stereo unspecified)	i	i	-17	-2.5	i	-7.8*
CCN(c1ccccc1)S(=O)(=O)c1ccc(N2CCN(c3ccccc3O)CC2)nc1	i	.	.	.	.	.
O=C1CCC(/C=C/c2ccccc2)=NN1Cc1ccccc1	i	i	-8	0.26	i	i
Cc1ccc(O)c(C(CC(=O)NCc2ccco2)c2ccccc2)c1 (stereo unspecified)	i	i	-3	-2.6	i	i
N=c1n(CCN2CCCCC2)c2ccccc2n1CC(=O)c1ccc(Cl)c(Cl)c1	i	i	-25	-4.8*	i	i
CCN(CC)C(=O)n1cnc(-c2ccccc2)c1-c1ccccc1	i	i	-9	-0.83	i	i
COc1cc(C2C(C#N)=C(N)N(Nc3ccccc3)C3=C2C(=O)CC(C)(C)C3)ccc1OCc1ccccc1 (stereo unspecified)	i	i	-10	-1.2	i	-7.3*
O=[N+]([O-])c1ccc(Sc2nccn2Cc2ccccc2)cc1	i	i	-15	-5*	i	i
Cc1cc(C)c(C)c(OCCOCCNCc2ccccc2)c1	i	i	-6	-9.1*	i	i
CC(NC(=O)Cc1ccsc1)c1ccc(F)cc1 (stereo unspecified)	i	i	-7	0.11	i	i
CCCCCn1nc(C(=O)N2CCc3ccccc32)c2ccccc2c1=O	-10*	.	.	.	.	.
CC(C)Nc1ccc(Nc2ccnc3cc4ccccc4cc23)cc1	i	9*	-33	-6.4*	i	i
O=C1CC(N(CCc2ccccc2)C(=S)Nc2ccccc2)C(=O)N1c1ccc(Br)cc1 (stereo unspecified)	i	6*	-4	2.3	i	i
COc1ccc(CCNc2oc(COc3ccc(Br)cc3)nc2C#N)cc1OC	-12*	i	-20	-0.11	i	-8.1*
COc1cccc(NC(=O)c2ccco2)c1	i	i	-7	-1.1	i	i
Cc1ccccc1OCC(=O)Nc1ccccc1N1CCOCC1	i	i	-13	-7.9*	i	i
Cc1ccc2c(c1)-c1ncc(C(=O)c3cc(Br)ccc3O)cc1CO2	.	8*	-14	-0.04	i	-8.9*
CSc1nc(Oc2ccc3ccccc3c2)c2ccccc2n1	i	i	-10	-0.01	i	-7.2*
O=C(Nc1cccc2c1[nH]c1ccccc12)C(F)(F)F	i	6*	-3	2.6	i	i
CN1CC=C2C(C#N)=C(N)C(C#N)(C#N)C(c3cccc(Cl)c3Cl)C2C1 (stereo unspecified)	i	6*	-19	-6.1	i	i
Cc1cc(SCC(N)=O)nc(SCC(=O)c2ccccc2)n1	i	i	2	0.01	i	i
O=C(c1ccc(Cl)cc1)N1CCN=C1c1ccccc1	i	i	-10	-4.5*	i	i
CN(CC(=O)Nc1ccccc1Cl)C(=O)C1CSC2(C)CCC(=O)N12 (stereo unspecified)	i	.	.	.	.	.
CC(OC(=O)Cc1c[nH]c2ccccc12)C(=O)Nc1ccccc1[N+](=O)[O-] (stereo unspecified)	i	i	-20	-6.5*	i	i
SMILES	KCNK3 block	KCNQ1 block	hERG rescue	Kir21 inh	KCNQ1 act	KCNK9 inh
CCC1(C)N(O)C(C)(C)C(c2ccc(F)cc2)=[N+]1[O-] (stereo unspecified)	i	i	-6	-1.1	i	i
CCOC(=O)COn1c(=O)c(-c2ccccc2)[n+]([O-])c2ccccc21	i	i	-6	0.8	i	i
CCOc1ccc(Br)cc1C1=CC(=O)C[C@H](c2ccc(OC)cc2)C1	i	.	.	.	.	.
COc1ccc2ccccc2c1C1CC(=O)N2CN(C)CSC2=C1C#N (stereo unspecified)	i	6*	-17	-0.25	i	i
O=C(Cn1c(=O)oc2cc(S(=O)(=O)N3CCc4ccccc43)ccc21)NC1CCCC1	i	i	1	-0.25	i	-8.8*
CN(C)CCC(=O)N1c2ccccc2Sc2ccc(C(F)(F)F)cc21	i	i	-14	-0.69	i	i
CN(C)c1ccc(C(=O)N/N=C/c2ccccn2)cc1	i	i	-10	0.63	i	i
COc1ccc(NC(=O)Cc2nnc(SCC(=O)c3ccccc3)n2C)cc1	i	i	-6	0.47	i	i
Cc1cccc(S(=O)(=O)c2c(C)cc(C)[nH]c2=O)c1	i	i	-5	0.64	i	i
Cc1c(NC(=S)NC(=O)c2ccccc2Cl)c(=O)n(-c2ccccc2)n1C	i	i	-3	-0.11	i	i
COc1cccc(C(=O)N/N=C/C(Br)=C/c2ccccc2)c1	i	i	1	0.3	i	-8.1*
FC(F)(F)c1cnc2c(c1)[nH]c(=S)n2-c1ccc(Cl)cc1	i	i	5.5*	3.9	i	i
COc1ccc(-n2c(C)c(C)c3c(N)ncnc32)cc1	i	i	-3	-1.1	i	i
NC(=O)NCCN1CCN(c2ncc(C(F)(F)F)cc2Cl)CC1	i	i	-2	-1.5	i	i
Cc1ccc(C#CC[N+]2(CC#Cc3ccc(C)cc3)CCCCC2)cc1	i	12*	-30	-6.8*	i	i
O=C(CCCCN1CCCCC1)c1ccc2c(c1)Cc1ccccc1-2	i	i	-20	-3.6	i	i
O=[N+]([O-])c1ccc(O)c(Nc2ncnc3ccc(Br)cc23)c1	i	7*	-6	-0.06	i	i
Nn1c(Cc2cccc3ccccc23)nnc1SCCOc1ccc(F)cc1	i	i	-7	-0.4	i	-7.9*
O=C(Nc1ccc(Cl)c(Cl)c1)C1=Cc2ccccc2OC1	i	7*	-10	-1.4	i	i
O=C(COC(=O)c1cc(-c2cccc3ccccc23)nc2ccccc12)NC1CCS(=O)(=O)C1 (stereo unspecified)	i	i	-16	-0.87	i	i
CC(C)n1c(SCc2ccccc2F)nc2c1c(=O)n(C)c(=O)n2C	i	i	-15	-4.6*	i	i
OC(CNCCc1ccccc1)COc1ccc(OCC(O)CNCCc2ccccc2)cc1 (stereo unspecified)	i	i	-7	-11*	i	i
Cc1sc2nc(CSc3nnc(Cc4cccs4)n3C3CCCCC3)[nH]c(=O)c2c1C	i	i	-8	-0.92	i	i
Cc1ccc(S(=O)(=O)c2c(N)n(Cc3ccco3)c3nc4ccccc4nc23)cc1C	i	14*	-11	-0.24	i	i
Cc1ccc(C)c(OCC(O)CN2CCc3ccccc3C2)c1C (stereo unspecified)	i	i	-11	-5.7*	i	i
Cc1ccc2oc(=O)c3cc(C(=O)NCCCN4C(C)CCCC4C)sc3c2c1 (stereo unspecified)	i	i	-10	-1.1	i	i
